Rows were chosen to be rich in hits. Some 5.8% of all compounds tested hit in one or more screens of this group.
Pf Dd2 inh = P. falciparum Dd2 growth inhibition. SYBR Green, 72 h; active compounds read low. activity change, % at 10 µM. 2.3% of 94,000 active; in the data active = activity change below about -80%; inconclusive = no clear call, values can overlap the other calls
IDH1 R132H inh = IDH1 R132H (human) inhibition. O75874. IDH1 R132H reductase, diaphorase/resazurin fluorescence, 60 min. inhibition, % at 10 µM. 0.18% of 70,000 active. AID 624101; in the data active = inhibition above about 34%; inconclusive = no clear call, values can overlap the other calls; inactive = below about 11%
Target sequence (O75874 whole entry R132H): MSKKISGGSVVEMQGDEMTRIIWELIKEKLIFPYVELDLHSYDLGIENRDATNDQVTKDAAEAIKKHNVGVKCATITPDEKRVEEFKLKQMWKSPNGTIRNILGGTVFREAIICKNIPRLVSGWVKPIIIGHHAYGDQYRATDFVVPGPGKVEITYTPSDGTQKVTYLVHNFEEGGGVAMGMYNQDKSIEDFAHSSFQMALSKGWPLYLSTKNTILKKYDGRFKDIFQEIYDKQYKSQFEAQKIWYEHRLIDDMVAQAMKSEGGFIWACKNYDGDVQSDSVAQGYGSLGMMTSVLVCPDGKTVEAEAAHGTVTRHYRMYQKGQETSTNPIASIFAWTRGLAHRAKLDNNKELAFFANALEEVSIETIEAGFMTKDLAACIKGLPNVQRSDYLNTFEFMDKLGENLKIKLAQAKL
T cruzi growth-1 = blocks T. cruzi growth in NIH3T3 culture; AID 624255; 5.9% of 77,000 active; inhibition, % at 8.34 µM; T. cruzi beta-gal in NIH3T3, GalScreen luminescence, 90 h;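 active = mean inhibition above about 93%, with at least 55% of replicates each passing it, limit read from the data, passing the limit was not always enough; inconclusive = only one of those two conditions holds; inactive = neither condition holds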
KDM4C inh = blocks human GASC-1 (KDM4C) demethylase activity | Q9H3R0 | GST-KDM4C 2-372, H3K9me3 peptide, LANCE TR-FRET | inhibition, % at 12.5 µM | 0.15% of 96,000 active | AID 720574;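 active = mean replicate inhibition above about 25%, with at least 55% of replicates also reaching it, limit read from the data, passing the limit was not always enough; inconclusive = only one of those two conditions met; inactive = neither condition met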
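reagent = H3K9me3 peptide substrate, Fe(II), 2-oxoglutarate | system = GST-tagged GASC-1 (JMJD2C) catalytic fragment, aa 2-372 | amount = enzyme final amount 10 nM | read-out = Fall in 671/618 emission ratio as inhibition | medium = HEPES buffer, pH 7.5, plus ascorbate | schedule = 30 min reaction, 60 min detection, RT | measured by = LANCE TR-FRET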
T cruzi growth-2 = Trypanosoma cruzi proliferation inhibition. 72% of 5,600 active. T. cruzi beta-gal in NIH3T3, GalScreen luminescence, 90 h. inhibition, % at 8.35 µM. shares compounds with T cruzi growth-1;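 active = mean replicate inhibition above about 95% and at least 55% of replicates individually reaching it, limit read from the data; inconclusive = only one of the two criteria is met; inactive = neither criterion is met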
T cruzi growth-3 = Trypanosoma cruzi proliferation inhibition | 21% of 5,600 active | AID 651740 | shares compounds with T cruzi growth-1 | T. cruzi beta-gal in NIH3T3, GalScreen luminescence, 90 h | inhibition, % at 2.09 µM;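 active = mean inhibition above about 95%, with at least 55% of replicates also reaching it, limit read from the data; inconclusive = meets just one of the two conditions; inactive = meets neither condition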
3T3 cytotox = kills mouse NIH/3T3 fibroblasts; AID 651742; NIH/3T3 viability, CellTiter-Glo ATP luminescence, 90 h; cytotoxicity (signal decrease), % at 8.35 µM; shares compounds with T cruzi growth-1; 14% of 5,600 active;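 active = mean signal decrease across replicates above about 35% based on untreated-well scatter, with enough replicates individually passing, limit read from the data; inconclusive = no rule stated though some were filed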
NIH3T3 tox 2 = NIH/3T3 (mouse) viability loss; shares compounds with T cruzi growth-1; NIH/3T3 viability, CellTiter-Glo ATP luminescence, 90 h; inhibition, % at 24.9 µM; 56% of 5,600 active;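 active = mean loss of cell viability signal at or above a set limit, and enough replicates individually reaching it; inconclusive = meets only the mean limit or only the replicate share; inactive = meets neither condition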
A number is an active result; n = inactive; u = inconclusive; x = not tested or not shown; ! = a repeat was not active.

SMILES	Pf Dd2 inh	IDH1 R132H inh	T cruzi growth-1	KDM4C inh	T cruzi growth-2	T cruzi growth-3	3T3 cytotox	NIH3T3 tox 2
C[C@@H]1CCCCO[C@@H](CN(C)C(=O)Nc2ccccc2)[C@H](C)CN([C@H](C)CO)C(=O)c2cc(NC(=O)Cc3ccccc3)ccc2O1	n	n	n	n	x	x	x	x
C[C@@H]1CCCCO[C@@H](CN(C)CC2CCCCC2)[C@@H](C)CN([C@@H](C)CO)C(=O)c2cc(NC(=O)Nc3ccc(F)cc3)ccc2O1	n	n	119	n	103	n	n	104
CCC(=O)NC[C@H]1[C@@H](c2ccc(-c3cccc(F)c3)cc2)[C@H](CO)N1C(=O)CC	n	x	n	n	x	x	x	x
C[C@@H]1CN([C@@H](C)CO)C(=O)c2cc(N(C)C)ccc2O[C@@H](C)CCCCO[C@@H]1CN(C)Cc1ccc2c(c1)OCO2	n	x	101!	n	u	n	n	n
C[C@@H]1CN([C@@H](C)CO)C(=O)c2cccc(NC(=O)Nc3ccc(C(F)(F)F)cc3)c2O[C@H]1CN(C)Cc1ccc2c(c1)OCO2	n	x	u	x	105	117	n	55
C[C@H](CO)N1C[C@H](C)[C@H](CN(C)Cc2cccc(F)c2)Oc2cc(C#Cc3ccccn3)ccc2S1(=O)=O	n	x	124.4	n	103.3	103.4	n	n
C[C@@H]1CN([C@@H](C)CO)C(=O)c2cccc(NC(=O)Nc3ccc4c(c3)OCO4)c2O[C@@H]1CN(C)Cc1ccc(Oc2ccccc2)cc1	n	x	n	n	x	x	x	x
NC(=O)COc1ccc(S(=O)(=O)N2CCOCC2)cc1	x	n	x	x	x	x	x	x
C[C@@H]1CCCCO[C@H](CN(C)S(=O)(=O)c2cccs2)[C@@H](C)CN([C@@H](C)CO)C(=O)c2cc(NS(=O)(=O)c3ccc(Cl)cc3)ccc2O1	n	x	93	n	98	99	n	n
C[C@H]1CN([C@@H](C)CO)C(=O)c2cccc(NC(=O)Nc3ccc(C(F)(F)F)cc3)c2O[C@@H]1CN(C)Cc1ccc2c(c1)OCO2	n	x	n	x	x	x	x	x
C[C@H](CO)N1C[C@H](C)[C@H](CN(C)C(=O)CCN(C)C)OCc2ccccc2-c2ccccc2C1=O	n	n	n	n	x	x	x	x
COc1ccc(S(=O)(=O)N2CC3(CN(Cc4ccncc4)[C@H](CO)c4[nH]c5cc(OC)ccc5c43)C2)cc1	n	x	x	n	x	x	x	x
O=C(C[C@@H]1C[C@@H]2c3cc(NC(=O)Cc4ccncc4)ccc3O[C@@H]2[C@H](CO)O1)NCc1ccccc1	n	n	n	n	x	x	x	x
CCC(=O)N(C)C[C@H]1Oc2cc(C#CCC3CCCC3)ccc2S(=O)(=O)N([C@H](C)CO)C[C@H]1C	n	n	116	n	98	n	44	103
O=C(C[C@@H]1CC[C@@H](NC(=O)Nc2ccccc2)[C@H](CO)O1)NCc1ccccn1	n	n	108	n	n	n	n	n
Cc1sc2ncnc(Nc3cccc(C(=O)O)c3)c2c1C	x	n	x	x	x	x	x	x
CC(C)NC(=O)N1CCCCN2[C@H](CO)[C@H](c3ccc(C#Cc4ccccc4)cc3)[C@H]2C1	n	x	107	n	106	105	41	107
COc1ccc(S(=O)(=O)N(C)C[C@H]2Oc3cc(C#CC4CC4)ccc3S(=O)(=O)N([C@H](C)CO)C[C@@H]2C)cc1	n	x	105.8	n	103.0	n	n	49.9
CC(C)C#Cc1ccc([C@@H]2[C@@H](CO)N3CCCCN(C(=O)Nc4ccccc4)C[C@H]23)cc1	n	x	99.4	n	99.6	n	38.6	104.7
CC(C)NC(=O)N(C)C[C@H]1Oc2ccc(NC(=O)Nc3ccc(F)cc3)cc2C(=O)N([C@H](C)CO)C[C@H]1C	n	n	x	n	x	x	x	x
C[C@@H]1CN([C@H](C)CO)S(=O)(=O)c2ccc(C#Cc3ccccn3)cc2O[C@H]1CN(C)Cc1cccc(F)c1	n	n	121.2	n	103.0	n	u	80.8
CN(C)CC(=O)N1[C@H](C#N)[C@H](c2ccc(C#CC3CCCCC3)cc2)[C@@H]1CO	n	x	n	n	x	x	x	x
C[C@H](CO)N1C[C@H](C)[C@@H](CN(C)Cc2ccc(C(=O)Nc3ccccc3N)cc2)OCc2cnnn2CCCC1=O	n	x	110	n	106	n	n	u
COCC(=O)N1[C@H](C#N)[C@H](c2ccc(C#Cc3ccccc3F)cc2)[C@H]1CO	n	x	106	n	99	n	n	u
CO[C@H]1CN(C)C(=O)c2ccc(NS(=O)(=O)c3ccc(Cl)cc3)cc2OC[C@H](C)N(C)C[C@H]1C	n	n	n	n	x	x	x	x
SMILES	Pf Dd2 inh	IDH1 R132H inh	T cruzi growth-1	KDM4C inh	T cruzi growth-2	T cruzi growth-3	3T3 cytotox	NIH3T3 tox 2
COCC#Cc1ccc([C@@H]2[C@@H](CO)N3CCCCN(Cc4cncnc4)C[C@H]23)cc1	n	x	103	n	n	n	n	65
CCCNC(=O)N(C)C[C@H]1Oc2cc(C#Cc3cccc(F)c3)ccc2S(=O)(=O)N([C@@H](C)CO)C[C@@H]1C	n	n	116	n	112	n	n	66
COc1ccc(C#Cc2ccc([C@H]3[C@@H](CO)N4CCCCN(Cc5ccccc5F)C[C@H]34)cc2)cc1	n	x	n	n	x	x	x	x
O=C1CC(c2ccc(O)cc2)Oc2cc(O)cc(O[C@@H]3O[C@H](CO)[C@@H](O)[C@H](O)[C@H]3O)c21 (stereo partly specified)	x	n	x	x	x	x	x	x
C/C=C/c1ccc([C@@H]2[C@@H](CO)N(c3nc(-c4ccccc4)cs3)[C@H]2C#N)cc1	n	x	x	n	x	x	x	x
C[C@H]1CCCCO[C@H](CN(C)S(=O)(=O)c2ccc(Cl)cc2)[C@@H](C)CN([C@@H](C)CO)C(=O)c2cc(NS(=O)(=O)c3ccc(F)cc3)ccc2O1	n	n	103.3	n	u	110.2	n	n
C[C@@H]1CN([C@H](C)CO)S(=O)(=O)c2ccc(C#Cc3ccccc3F)cc2O[C@@H]1CN(C)C(=O)Cc1ccncc1	n	n	x	n	x	x	x	x
C[C@H]1CN([C@@H](C)CO)S(=O)(=O)c2ccc(C#Cc3ccccn3)cc2O[C@H]1CN(C)Cc1cccc(F)c1	n	n	125.2	n	108.5	n	n	n
CO[C@H](CN(C)S(=O)(=O)c1ccc(C)cc1)[C@H](C)CN([C@H](C)CO)S(=O)(=O)c1cccc(Cl)c1	n	n	102.0	n	102.8	n	57.7	83.6

Screens from PubChem.
